{"source": "paper PMC4179762", "about": "(Drug Design, Development and Therapy, 2014)", "key": {"[1]": {"target": "T1, hH4R (Homo sapiens, UniProt Q9H3N8)", "T1 sequence (Q9H3N8 whole entry)": "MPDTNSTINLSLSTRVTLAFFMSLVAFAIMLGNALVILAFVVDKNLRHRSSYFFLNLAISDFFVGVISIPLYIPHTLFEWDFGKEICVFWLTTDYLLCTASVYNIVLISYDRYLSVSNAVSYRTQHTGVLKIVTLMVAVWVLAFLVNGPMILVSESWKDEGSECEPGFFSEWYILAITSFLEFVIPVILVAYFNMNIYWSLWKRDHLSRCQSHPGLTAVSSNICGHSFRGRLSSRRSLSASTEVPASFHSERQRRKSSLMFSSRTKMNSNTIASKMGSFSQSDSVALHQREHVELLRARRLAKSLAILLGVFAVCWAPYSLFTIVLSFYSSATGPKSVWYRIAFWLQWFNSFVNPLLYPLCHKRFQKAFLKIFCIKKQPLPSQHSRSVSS", "assay": "Metric analyses", "conditions": "LELP=clogP/LE"}, "[2]": {"target": "T2, hH3R (Homo sapiens, UniProt Q9Y5N1)", "T2 sequence (Q9Y5N1 whole entry)": "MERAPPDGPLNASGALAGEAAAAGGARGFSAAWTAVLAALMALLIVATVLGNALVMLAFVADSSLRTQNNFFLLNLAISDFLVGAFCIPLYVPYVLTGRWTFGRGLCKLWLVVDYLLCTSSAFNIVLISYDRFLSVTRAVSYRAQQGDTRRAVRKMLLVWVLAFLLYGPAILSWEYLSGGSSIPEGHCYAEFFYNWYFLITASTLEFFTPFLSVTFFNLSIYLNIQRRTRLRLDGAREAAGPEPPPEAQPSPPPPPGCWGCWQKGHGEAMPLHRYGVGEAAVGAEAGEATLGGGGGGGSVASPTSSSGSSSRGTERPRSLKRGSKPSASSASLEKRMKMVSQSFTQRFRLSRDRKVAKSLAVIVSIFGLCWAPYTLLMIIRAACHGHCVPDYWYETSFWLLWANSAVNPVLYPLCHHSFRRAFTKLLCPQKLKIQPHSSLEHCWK", "assay": "hH3R radioligand competition binding assay", "outline": "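HEK-293 membranes stably expressing hH3R, sonicated at 4°C, in 12.5 mM MgCl2/100 mM NaCl/75 mM Tris-HCl pH 7.4; 20–25 μg/well. […] Unlabeled histamine defined non-specific binding. PEI-treated GF/B filtration, scintillation counting, nonlinear fit; Ki by Cheng–Prusoff.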"}, "[3]": {"target": "T1, hH4R", "assay": "hH4R radioligand competition binding assay", "conditions": "compared to compound 3", "outline": "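Sf9 membranes co-expressing hH4R with Gαi2 and Gβ1γ2, pelleted (16,000 g, 10 min, 4°C) into 12.5 mM MgCl2/1 mM EDTA/75 mM Tris-HCl pH 7.4; 35 μg/well. Incubated 60 min, 25°C, shaking, with 10 nM [3H]histamine and seven test concentrations (0.1 nM–100 μM), triplicate. Non-specific binding with 100 μM histamine. PEI-treated GF/B filtration, scintillation counting; Ki by Cheng–Prusoff.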"}, "[4]": {"target": "T2, hH3R", "assay": "Metric analyses", "conditions": "LELP=clogP/LE"}, "[5]": {"target": "T2, hH3R", "assay": "hH3R saturation binding experiments with [3H]Nα-methylhistamine"}}, "data": [{"molecule": "6-(4-methylpiperazin-1-yl)-N-(4-(3-(piperidin-1-yl)propoxy)benzyl)pyrimidin-2,4-diamine [Compound 4]", "values": [{"measurement": "LELP (hH4R)", "setting": "[1]", "result": 13.11}, {"measurement": "fold weaker affinity for hH3Rs", "setting": "[2]; compared to compound 3", "result": "~5", "unit": "×"}, {"measurement": "fold higher affinity for hH4Rs", "setting": "[3]", "result": 3, "unit": "×"}]}, {"molecule": "CN1CCN(c2cc(Nc3ccc(OCCCN4CCCCC4)cc3)nc(N)n2)CC1", "note": "[Compound 3, 6-(4-methylpiperazin-1-yl)-N^4-(4-(3-(piperidin-1-yl)propoxy)phenyl)pyrimidin-2,4-diamine]", "values": [{"measurement": "LELP (hH4R)", "setting": "[1]", "result": 15.17}, {"measurement": "fold increased affinity for hH3R", "setting": "[2]; vs compound 2", "result": 49, "unit": "×"}]}, {"molecule": "c1ccc(CNc2ccnc(Nc3ccc(OCCCN4CCCCC4)cc3)n2)cc1", "note": "[Compound 5, N^4-benzyl-N^2-(4-(3-(piperidin-1-yl)propoxy)phenyl)pyrimidin-2,4-diamine]", "values": [{"measurement": "LELP (hH4R)", "setting": "[1]", "result": 23.57}, {"measurement": "Ratio hH4R/hH3R", "setting": "[2]; receptor subtype selectivity, Ki hH4R / Ki hH3R", "result": "more than 6,500"}, {"measurement": "LELP (hH3R)", "setting": "[4]", "result": 12.79}]}, {"molecule": "CN1CCN(CCCOc2ccc(Nc3nccc(NCc4ccccc4)n3)cc2)CC1", "note": "[Compound 6, N^4-benzyl-N^2-(4-(3-(4-methylpiperazin-1-yl)propoxy)phenyl)pyrimidin-2,4-diamine]", "values": [{"measurement": "LELP (hH4R)", "setting": "[1]", "result": 17.82}, {"measurement": "LELP (hH3R)", "setting": "[4]", "result": 13.55}]}, {"molecule": "CNCCc1cnc[nH]1", "note": "[[^3H] N^α-MeHA, [^3H]N^α-methylhistamine]", "values": [{"measurement": "Kd", "setting": "[5]; read-out: Kd value of radioligand at hH3R, HEK-293 membranes", "result": 2.98, "unit": "nM"}]}, {"molecule": "[3H]CNCCc1cnc[nH]1", "note": "[[^3H] N^α-MeHA, [^3H]N^α-methylhistamine]", "values": [{"measurement": "pKd of radioligand at hH3R", "setting": "[5]; HEK-293 membranes", "result": "8.53±0.01"}]}]}
